Laboratory results as given in ChEMBL document CHEMBL1145335, “Nonpeptide inhibitors of measles virus entry” (J Med Chem, 2006).
The source made the active and inactive calls. No cut-off for these calls is given here.

Legend:
Measles morbillivirus [1] = assay: Antiviral activity against wild type Measles virus Edmonston in Vero-CD150w cells by cytopathicity assay; format: functional, organism-based
Outline: (§1)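 Cells infected with MV Edmonston at MOI 0.2 pfu/cell in the presence of 2-fold compound dilutions, starting at 75–300 µM and ending at 0.3–1.2 µM. Two to four replicates per concentration; DMSO ≤0.1% with matched DMSO controls. Virus-induced cytopathicity was read at 96 h post-infection by nonradioactive proliferation assay. IC50 was taken from dose-response curves of replicate averages.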

Vero [2] = assay: Cytotoxicity against Vero-CD150w cells; format: functional; settings: Chlorocebus sabaeus
Outline: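 Uninfected cells were exposed to 2-fold compound dilutions from 600 µM down to 2.3 µM for 36 to 40 h. Remaining proliferation was then measured over 1 h by nonradioactive proliferation assay. CC50 comes from two independent replicates.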

Vero [3] = assay: Selectivity index, CC50 for Vero-CD150w cells/IC50 for Measles virus Edmonston; format: functional
Outline: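 Ratio of CC50 to IC50. CC50: 2-fold dilutions from 600 µM, 36–40 h exposure, proliferation read-out, two independent replicates. IC50: suppression of cytopathicity at MOI 0.2 pfu/cell, 96 h, proliferation read-out, from dose-response curves of replicate averages.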

Measles morbillivirus [4] = assay: Antiviral activity against Measles virus variant in Vero-CD150w cells by cytopathicity assay; format: functional, organism-based
Outline: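 MV variant carrying an F-protein point mutation at position 462. Cells infected at MOI 0.2 pfu/cell with 2-fold compound dilutions starting at 75–300 µM, in 2–4 replicates, with DMSO at most 0.1% and DMSO-matched controls. Cytopathicity quantified at 96 h post-infection by a nonradioactive proliferation assay. IC50 taken from dose-response curves of replicate averages.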

Measles morbillivirus [5] = assay: Antiviral activity against wild type Measles virus Edmonston in Vero-CD150w cells at >75 uM by cytopathicity assay; format: functional, organism-based; outline: as §1
Measles morbillivirus [6] = assay: Antiviral activity against wild type Measles virus Edmonston in Vero-CD150w cells upto 100 uM by cytopathicity assay; format: functional, organism-based; outline: as §1
[7] = Measles morbillivirus, Edmonston, Vero-CD150w, read-out: IC50

## Nc1cc(C(=O)NCc2ccccc2)cc([N+](=O)[O-])c1
Measles morbillivirus [1]; [7]
  IC50: 23 µM

## O=C(Cc1cccc(I)c1)Nc1cccc([N+](=O)[O-])c1
Measles morbillivirus [1]; [7]
  IC50: > 300 µM

## O=C(Cc1ccccc1)Nc1cc(C(=O)O)cc([N+](=O)[O-])c1
Vero [2]
  CC50: > 600 µM
Vero [3]
  Selectivity index: >120
Measles morbillivirus [4]
  IC50: > 150 µM
Measles morbillivirus [1]; [7]
  IC50: 5 µM

## O=C(Cc1ccncc1)Nc1cccc([N+](=O)[O-])c1
Measles morbillivirus [1]; [7]
  IC50: > 75 µM

## O=C(Cc1ccccc1)Nc1cc([N+](=O)[O-])ccc1OC(=O)Cc1ccccc1
Vero [2]
  CC50: 75 µM
Vero [3]
  Selectivity index: 1
Measles morbillivirus [1]; [7]
  IC50: 68 µM

## O=C(COc1ccccc1)Nc1cc([N+](=O)[O-])ccc1O
Vero [2]
  CC50: 600 µM
Vero [3]
  Selectivity index: <6
Measles morbillivirus [1]; [7]
  IC50: > 100 µM

## O=[N+]([O-])c1ccc(O)c(NS(=O)(=O)Cc2ccccc2)c1
Measles morbillivirus [1]; [7]
  IC50: > 300 µM

## NC(=O)c1cc(N)cc(NC(=O)Cc2ccccc2)c1
Vero [2]
  CC50: > 600 µM
Vero [3]
  Selectivity index: >33
Measles morbillivirus [1]; [7]
  IC50: 18 µM

## O=C(Cc1cccnc1)Nc1cccc([N+](=O)[O-])c1
Measles morbillivirus [1]; [7]
  IC50: > 75 µM

## Nc1ccc(NC(=O)Cc2ccccc2)c(O)c1
Vero [2]
  CC50: > 600 µM
Vero [3]
  Selectivity index: >8
Measles morbillivirus [1]; [7]
  IC50: 75 µM

## O=C(Cc1ccccc1)Nc1cc(NO)cc([N+](=O)[O-])c1
Vero [2]
  CC50: 325 µM
Vero [3]
  Selectivity index: 54
Measles morbillivirus [4]
  IC50: > 75 µM
Measles morbillivirus [1]; [7]
  IC50: 6 µM

## O=C(COc1ccccc1)Nc1ccc([N+](=O)[O-])cc1O
Vero [2]
  CC50: > 600 µM
Measles morbillivirus [1]; [7]
  IC50: > 100 µM

## Nc1cc(NC(=O)Cc2ccccc2)cc([N+](=O)[O-])c1
Vero [2]
  CC50: > 600 µM
Vero [3]
  Selectivity index: >55
Measles morbillivirus [4]
  IC50: > 150 µM
Measles morbillivirus [1]; [7]
  IC50: 11 µM

## N#Cc1cccc(NC(=O)Cc2ccccc2)c1
Vero [2]
  CC50: > 600 µM
Vero [3]
  Selectivity index: >92
Measles morbillivirus [4]
  IC50: > 150 µM
Measles morbillivirus [1]; [7]
  IC50: 6.5 µM

## O=C(Cc1ccccn1)Nc1cccc([N+](=O)[O-])c1
Measles morbillivirus [1]; [7]
  IC50: > 75 µM

## O=C(Cc1ccc(I)cc1)Nc1cccc([N+](=O)[O-])c1
Measles morbillivirus [1]; [7]
  IC50: > 75 µM

## O=C(Cc1ccccc1F)Nc1cccc([N+](=O)[O-])c1
Measles morbillivirus [5]
  Activity: inactive

## COc1cccc(CC(=O)Nc2cc([N+](=O)[O-])ccc2O)c1
Vero [2]
  CC50: > 600 µM
Measles morbillivirus [1]; [7]
  IC50: > 100 µM

## O=C(Cc1ccc(F)cc1)Nc1cccc([N+](=O)[O-])c1
Measles morbillivirus [1]; [7]
  IC50: 9 µM

## O=C(Cc1ccccc1)Nc1cccc(O)c1
Vero [2]
  CC50: > 600 µM
Vero [3]
  Selectivity index: >24
Measles morbillivirus [1]; [7]
  IC50: 25 µM

## O=C(Cc1ccccc1)Nc1ccccc1C(=O)O
Vero [2]
  CC50: > 600 µM
Vero [3]
  Selectivity index: >10
Measles morbillivirus [1]; [7]
  IC50: 60 µM

## O=C(Cc1ccccc1)Nc1ccc(O)c([N+](=O)[O-])c1
Vero [2]
  CC50: > 600 µM
Vero [3]
  Selectivity index: >10
Measles morbillivirus [1]; [7]
  IC50: 63 µM

## Nc1cc(CO)cc(NC(=O)Cc2ccccc2)c1
Measles morbillivirus [6]
  Activity: inactive

## O=C(Cc1cccc(F)c1)Nc1cccc([N+](=O)[O-])c1
Measles morbillivirus [1]; [7]
  IC50: 47 µM

## NC(=O)c1ccc([N+](=O)[O-])cc1NC(=O)Cc1ccccc1
Vero [2]
  CC50: 325 µM
Vero [3]
  Selectivity index: 108
Measles morbillivirus [4]
  IC50: > 150 µM
Measles morbillivirus [1]; [7]
  IC50: 3 µM

## O=C(Cc1ccccc1)Nc1cc([N+](=O)[O-])ccc1O
Vero [2]
  CC50: 450 µM
Vero [3]
  Selectivity index: 10
Measles morbillivirus [1]; [7]
  IC50: 47 µM

## O=C(Cc1ccccc1)Nc1ccc(F)cn1
Vero [2]
  CC50: > 600 µM
Vero [3]
  Selectivity index: >6
Measles morbillivirus [1]; [7]
  IC50: 109 µM

## COc1ccc(CC(=O)Nc2cc([N+](=O)[O-])ccc2O)cc1
Vero [2]
  CC50: 600 µM
Vero [3]
  Selectivity index: <6
Measles morbillivirus [1]; [7]
  IC50: > 100 µM

## COC(=O)c1ccc(O)c(NC(=O)Cc2ccccc2)c1
Vero [2]
  CC50: > 600 µM
Vero [3]
  Selectivity index: >9
Measles morbillivirus [1]; [7]
  IC50: 66 µM

## Nc1cccc(NC(=O)Cc2ccccc2)c1
Vero [2]
  CC50: > 600 µM
Vero [3]
  Selectivity index: >32
Measles morbillivirus [4]
  IC50: > 150 µM
Measles morbillivirus [1]; [7]
  IC50: 19 µM

## O=C(Cc1ccccc1)Nc1ccc(F)c([N+](=O)[O-])c1
Vero [2]
  CC50: 450 µM
Vero [3]
  Selectivity index: <5
Measles morbillivirus [1]; [7]
  IC50: > 100 µM

## O=C(Cc1ccccc1)Nc1cc([N+](=O)[O-])cc([N+](=O)[O-])c1
Vero [2]
  CC50: > 600 µM
Vero [3]
  Selectivity index: >20
Measles morbillivirus [4]
  IC50: > 150 µM
Measles morbillivirus [1]; [7]
  IC50: 30 µM

## Nc1cc(N)cc(NC(=O)Cc2ccccc2)c1
Measles morbillivirus [1]; [7]
  IC50: > 100 µM

## O=C(Cc1ccccc1)Nc1ccccc1[N+](=O)[O-]
Vero [2]
  CC50: > 600 µM
Measles morbillivirus [1]; [7]
  IC50: > 100 µM

## NC(=O)c1ccc(O)c(NC(=O)Cc2ccccc2)c1
Vero [2]
  CC50: > 600 µM
Vero [3]
  Selectivity index: >5
Measles morbillivirus [1]; [7]
  IC50: 127 µM

## O=C(Cc1ccccc1)Nc1cc(C(F)(F)F)ccc1O
Vero [2]
  CC50: > 600 µM
Measles morbillivirus [1]; [7]
  IC50: > 100 µM

## Nc1ccc(CO)c(NC(=O)Cc2ccccc2)c1
Measles morbillivirus [6]
  Activity: inactive

## Nc1ccc(NC(=O)Cc2ccccc2)cc1
Vero [2]
  CC50: > 600 µM
Vero [3]
  Selectivity index: >4
Measles morbillivirus [1]; [7]
  IC50: 135 µM

## COC(=O)c1cc(NC(=O)Cc2ccccc2)cc([N+](=O)[O-])c1
Vero [2]
  CC50: 440 µM
Vero [3]
  Selectivity index: 110
Measles morbillivirus [4]
  IC50: > 150 µM
Measles morbillivirus [1]; [7]
  IC50: 4 µM

## NC(=O)c1cc(NC(=O)Cc2ccccc2)cc([N+](=O)[O-])c1
Vero [2]
  CC50: 170 µM
Vero [3]
  Selectivity index: 46
Measles morbillivirus [4]
  IC50: > 75 µM
Measles morbillivirus [1]; [7]
  IC50: 3.7 µM

## Nc1ccc2oc(Cc3ccccc3)nc2c1
Vero [2]
  CC50: > 600 µM
Vero [3]
  Selectivity index: >10
Measles morbillivirus [4]
  IC50: > 150 µM
Measles morbillivirus [1]; [7]
  IC50: 55 µM

## O=C(Cc1ccccc1I)Nc1cccc([N+](=O)[O-])c1
Measles morbillivirus [1]; [7]
  IC50: > 300 µM

## Nc1ccc(NC(=O)COc2ccccc2)c(O)c1
Measles morbillivirus [1]; vero-cd150w
  IC50: Not Active

## O=C(Cc1ccccc1)Nc1ccc([N+](=O)[O-])cc1
Vero [2]
  CC50: 550 µM
Vero [3]
  Selectivity index: 34
Measles morbillivirus [1]; [7]
  IC50: 16 µM

## O=C(Cc1ccccc1)Nc1cccc([N+](=O)[O-])c1
Vero [2]
  CC50: > 600 µM
Vero [3]
  Selectivity index: >71
Measles morbillivirus [1]; [7]
  IC50: 8.5 µM

## O=C(Cc1ccccc1)Nc1cc(CO)cc([N+](=O)[O-])c1
Vero [2]
  CC50: > 600 µM
Vero [3]
  Selectivity index: >100
Measles morbillivirus [4]
  IC50: > 150 µM
Measles morbillivirus [1]; [7]
  IC50: 6 µM

## Nc1cc(NC(=O)Cc2ccccc2)cc(C(=O)O)c1
Vero [2]
  CC50: > 600 µM
Vero [3]
  Selectivity index: >11
Measles morbillivirus [1]; [7]
  IC50: 55 µM

## O=C(Cc1ccccc1)Nc1ccccc1O
Vero [2]
  CC50: 525 µM
Vero [3]
  Selectivity index: 40
Measles morbillivirus [4]
  IC50: > 150 µM
Measles morbillivirus [1]; [7]
  IC50: 13 µM
